Screens from PubChem.
Rows were chosen to be rich in hits. Some 4.1% of all compounds tested hit in one or more screens of this group.
T cruzi inh: T. cruzi replication inhibition; T. cruzi beta-gal in NIH3T3, luminescence, 90 h; 300,000 compounds, 1.4% hits; inhibition, % (concentration not given with the values); AID 1885;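 active = mean inhibition across valid replicates above about 55%, limit read from the data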;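 also: signal also drops with host cell toxicity which is not excluded here; 0% = plate median of DMSO wells and 100% = zero luminescence signal; higher percent means less beta-gal luminescence so fewer parasites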
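System: mouse NIH/3T3 fibroblasts infected with β-gal-expressing T. cruzi Tulahuen C4 / Input: NIH/3T3 cells, 5,000 per well / Buffer or medium: Low-serum DMEM with 2% FBS / Probe or stimulus: 5000 reporter trypomastigotes per well / Schedule: ≥90 h infection period, 3 h prior cell attachment / Measured by: GalScreen luminescence, 60 min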
HCV NS3 hel inh: blocks Hepatitis C virus NS3 helicase unwinding | inhibition, % at 10.9 µM | 290,000 compounds, 0.56% hits | NS3 helicase DNA unwinding, Cy5 molecular beacon fluorescence;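 active = inhibition above the mean of all tested compounds plus 3 SD, set per campaign, cut at about 35% in these data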;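 also: 0% = DMSO wells and 100% = thioflavine S control wells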
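test system = hepatitis C virus NS3 helicase domain fragment enzyme | reagent = annealed dual-labelled DNA beacon duplex, ATP-started | times = 1 h at 25 °C | detection = Cy5 fluorescence, 0 and 60 min reads | read-out basis = percent inhibition from t60/t0 fluorescence ratio | control set = DMSO and thioflavine S | replication = one well per compound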
MEKK3 PB1 HTS: raises or lowers MEK5 binding to the human MEKK3 PB1 domain; Q99759; bead-based flow cytometry, Alexa488-MEK5 binding to MEKK3; actives lie on both sides; 0 = blocked by unlabeled MEK5, 100 = vehicle; binding response (% of control), % at 10 µM; 290,000 compounds, 1.4% hits;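 active = binding response more than 3 SD above or below the average of its plate-row segment, actives on both sides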;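 also: Alexa488 bead fluorescence after subtracting the streptavidin-only scavenger bead signal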
Target sequence (Q99759 whole entry, looked up, the tested form may be a part): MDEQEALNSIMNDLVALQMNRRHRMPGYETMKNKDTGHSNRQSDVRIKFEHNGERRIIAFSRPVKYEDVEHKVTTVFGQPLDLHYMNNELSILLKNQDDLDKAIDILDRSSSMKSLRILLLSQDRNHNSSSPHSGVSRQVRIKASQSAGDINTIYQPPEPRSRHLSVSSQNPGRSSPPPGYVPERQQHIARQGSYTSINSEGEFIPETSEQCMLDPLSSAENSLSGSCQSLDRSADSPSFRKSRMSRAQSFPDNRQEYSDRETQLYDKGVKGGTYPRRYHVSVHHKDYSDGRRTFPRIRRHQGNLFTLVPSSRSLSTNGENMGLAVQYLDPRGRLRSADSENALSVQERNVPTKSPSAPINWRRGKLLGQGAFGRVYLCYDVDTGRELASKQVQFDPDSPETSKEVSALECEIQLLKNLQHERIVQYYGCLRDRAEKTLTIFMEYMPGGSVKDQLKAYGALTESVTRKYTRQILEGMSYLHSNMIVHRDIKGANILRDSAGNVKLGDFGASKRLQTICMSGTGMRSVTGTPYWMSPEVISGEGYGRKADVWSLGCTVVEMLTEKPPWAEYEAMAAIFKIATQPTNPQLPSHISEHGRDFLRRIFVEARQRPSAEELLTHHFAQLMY
MEKK2 mut-MEK5: signal of MEK5 binding to mutant human MEKK2 PB1 domain; percent response, % at 10 µM; bead flow cytometry, Alexa488-MEK5 binding to MEKK2 mutant; 290,000 compounds, 0.35% hits; in the data active = percent response above about 24%, passing the limit was not always enough
MEKK2wt PB1 HTS: raises or lowers MEK5 binding to wildtype human MEKK2 PB1 domain; binding response (% of control), % at 10 µM; Q9Y2U5; 290,000 compounds, 1.1% hits; bead flow cytometry, Alexa488-MEK5 binding to MEKK2 WT; actives lie on both sides; in the data active = binding response below about 67% or above about 130%
FID counter: fluorescent intercalator displacement, NS3 helicase counter-screen; inhibition, % at 7.9 µM; 290,000 compounds, 0.17% hits; DNA fluorescent intercalator displacement, fluorescence; in the data active = inhibition above about 37%;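 also: 0% = vehicle and 100% = reference compound; higher means more ethidium bromide displaced from hairpin DNA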
MEKK2wt confirm: raises or lowers MEK5 binding to wildtype human MEKK2, retest; AID 1892; shares compounds with MEKK3 PB1 HTS; bead flow cytometry, Alexa488-MEK5 binding to MEKK2 WT; actives lie on both sides; binding response (% of control), % at 10 µM; 5,900 compounds, 2.4% hits; in the data active = binding response below about 16% or above about 210%; inactive = in between
MEKK2mut confirm: signal of MEK5 binding to mutant human MEKK2, retest. 5,900 compounds, 2% hits. bead flow cytometry, Alexa488-MEK5 binding to MEKK2 mutant. percent response, % at 10 µM. shares compounds with MEKK3 PB1 HTS; in the data active = percent response mostly above about 71%, no sharp cut-off; inactive = mostly below about 38%;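 also: higher means compound restores mutant binding toward wildtype level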
MEKK3-MEK5 inh: confirmation of inhibitors of MEK5 binding to human MEKK3. AID 1894. 5,900 compounds, 1.8% hits. binding response (% of control), % at 10 µM. bead flow cytometry, Alexa488-MEK5 binding to MEKK3; active compounds read low. shares compounds with MEKK3 PB1 HTS;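 active = binding response below 72% of control, or above a set upper limit, though filed actives all read lower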;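 also: 100% = DMSO only wells and 0% = binding blocked by excess unlabeled MEK5; lower values mean stronger disruption of MEK5 binding to MEKK3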
The depositor's hits bear a star; nt = not tested or not shown; ! = not active in a repeat; [ ] = remark or other dose.

SMILES	T cruzi inh	HCV NS3 hel inh	MEKK3 PB1 HTS	MEKK2 mut-MEK5	MEKK2wt PB1 HTS	FID counter	MEKK2wt confirm	MEKK2mut confirm	MEKK3-MEK5 inh
Cc1cccc2cc(CN(Cc3ccccc3)C(=O)N(C)C)c(=O)[nH]c12	-17	-1	127*	6	126	-6	96	-8	96
OC(CNCc1ccccc1)COc1ccccc1 (stereo not drawn)	-10	nt	nt	nt	nt	nt	nt	nt	nt
O=C1CCC(C(=O)Nc2cccc(Br)c2)N1 (stereo not drawn)	-3	5	84	-1	91	1	nt	nt	nt
CCOC(=O)c1c(NC(=O)COC)sc(C)c1C	-6	-4	91	6	97	-12	nt	nt	nt
Cc1ccc2nc(CSc3nnc(-c4ccco4)o3)cc(=O)n2c1	11	20	71*[inhibitor]	-3	91	-14	105	-1	107
COc1ccc2nc(C)cc(N/N=C/c3cccc(OC)c3O)c2c1	18	-56	116	72*	260*	7	236*	79*	106
CCOC(=O)c1ccc(NC(=S)Nc2ccccc2N)cc1	10	nt	103	4	104	nt	nt	nt	nt
COc1cccc(/C=N/NC(=O)C(=O)N/N=C/c2cccc(OC)c2O)c1O	nt	16	104	-2	98	-4	nt	nt	nt
COCCNC(=O)C(=O)NCC1OCCN1S(=O)(=O)c1ccc2c(c1)OCCO2 (stereo not drawn)	8	16	129*	23	124	-11	104	4	105
Cc1ccc2oc(=O)c(/C=C(\O)C(C)(C)C)nc2c1	-11	17	94	1	105	-3	nt	nt	nt
CCOC(=O)C1CCN(C(=O)C2CCN(c3nc4ccc(OC)cc4s3)CC2)CC1	22	-3	122*	7	118	-36	110	8	108
Cn1ccnc1C(=O)C1CCCN(Cc2cn[nH]c2-c2ccc(-c3ccccc3)cc2)C1 (stereo not drawn)	2	-25	116	30	148*	11	109	2	99
CN(c1c[nH]c(=O)[nH]c1=O)C1CCCCC1	-4	-1	69*[inhibitor]	-13	72	8	102	0	99
COc1ccccc1NS(=O)(=O)c1ccc(C(N)=O)cc1	3	-13	28*[inhibitor]	-76	35*[inhibitor]	0	99	-2	99
CCOc1ccc(CCNC(=O)C2CCC(=O)N2CCc2ccccc2)cc1OCC (stereo not drawn)	15	-2	2.0*[inhibitor]	-26	-1.0*[inhibitor]	-31	96	-5	100
COc1ccc(CCNC(=O)CCN2C(=O)COc3ccccc32)cc1OC	-4	-7	81*[inhibitor]	-10	90	-7	100	-3	98
O=C(Nc1ccc([N+](=O)[O-])cc1)/C(=C/c1cccc([N+](=O)[O-])c1)NC(=O)C1CCCCC1	32	1	101	0	99	14	nt	nt	nt
CSc1nnc(-c2ccco2)n1-c1ccccc1	-4	-7	123*	12	124	-7	109	5	105
C=CCSc1nc2c(c(=O)[nH]1)C(c1ccccc1)C(C#N)=C(N)O2 (stereo not drawn)	-5	0	132*	30	108	-6	98	-5	97
COc1ccccc1CCNS(=O)(=O)CCNC(=O)c1ccc2c(c1)OCO2	-3	nt	nt	nt	nt	nt	nt	nt	nt
Cn1nnnc1SCC(=O)Nc1ccccc1Cc1ccccc1	-14	3	3.0*[inhibitor]	-24	3.0*[inhibitor]	-5	100	-2	102
Cc1cccc(CN2CCN(C(C)C(=O)NC(C)c3ccccc3)CC2)c1 (stereo not drawn)	28	-15	94	-4	98	4	nt	nt	nt
CN(C)CCCN(C(=O)CCc1ccccc1)c1nc2ccc(Br)cc2s1	49	-89	113	43	233*	5	176	42	108
COc1ccccc1CNS(=O)(=O)N(C)C	-9	8	103	6	102	0	nt	nt	nt
CCc1nc(N2CCN(C(C)=O)CC2)c2c3c(sc2n1)CC(C(C)(C)C)CC3 (stereo not drawn)	8	-7	101	4	107	-28	nt	nt	nt
SMILES	T cruzi inh	HCV NS3 hel inh	MEKK3 PB1 HTS	MEKK2 mut-MEK5	MEKK2wt PB1 HTS	FID counter	MEKK2wt confirm	MEKK2mut confirm	MEKK3-MEK5 inh
CCC(C)NC(=O)C1CCN(c2nc(OC)nc(OC)n2)CC1 (stereo not drawn)	-1	17	0.0*[inhibitor]	-4	-1.0*[inhibitor]	-5	230*	76*	114
COc1ccc(C(OCC(O)CNCCc2ccc(S(N)(=O)=O)cc2)c2ccc(OC)cc2)cc1 (stereo not drawn)	-24	-55	100	11	121	28	nt	nt	nt
Cc1cc(=O)oc2cc(OCCCC[n+]3ccccc3)ccc12	-7	12	93	-7	96	8	nt	nt	nt
CCc1ccc(OCC(O)CN2CCC(CN3C(=O)c4cccc5cccc(c45)C3=O)CC2)cc1 (stereo not drawn)	56*	-65	118	1	148*	9	199	43	108
C=CCNC(=O)c1ccc(-c2ccc([N+](=O)[O-])cc2)o1	-15	6	194*	1	113	-1	103	-6	101
CCC(Oc1ccc(F)cc1)C(=O)N1CCCCCCC1 (stereo not drawn)	0	0	101	5	105	-11	nt	nt	nt
Cc1ccc2nc(SCC(=O)Nc3ccc(F)cc3F)nc(=O)n2c1	-6	nt	nt	nt	nt	nt	nt	nt	nt
CC(C)c1ccc(N(C)C(=O)Cc2c(C(=O)O)n(C)c3ccccc23)cc1	0	12	1.0*[inhibitor]	-15	-1.0*[inhibitor]	-30	100	1	100
O=C(Nc1ccc2c(c1)OCO2)C(=O)c1c[nH]c2ccccc12	20	1	99	1	100	-3	nt	nt	nt
CCOC(=O)C1CCN(C(=O)Cn2nc(C)n3c(cc4cc(F)ccc43)c2=O)CC1	1	3	98	-1	96	-38	nt	nt	nt
Cc1ccc(Cl)cc1NC(=O)Nc1c(C)n(C)n(-c2ccccc2)c1=O	-6	-3	105	0	101	-5	nt	nt	nt
CCN1CCN(CCNC(=O)c2ccc(/C=C3/Sc4ccccc4N(Cc4cccc(Cl)c4)C3=O)cc2)CC1	61*	-39	111	120*	280*	39*	234*	100*	116
COc1ccc(S(=O)(=O)N2CC(C(=O)O)Oc3ccc(Cl)cc32)cc1 (stereo not drawn)	-2	16	90	36*	131	-17	98	-3	102
